# Measured values pooled from the literature.
# FGFR2 N549H: Fibroblast growth factor receptor 2 (FGFR2, Homo sapiens, UniProt P21802, N549H)
# FGFR2: Fibroblast growth factor receptor 2 (FGFR2, Homo sapiens, UniProt P21802)
Compound,target,observed,mode,technique,concentration,inhibition [%]
CCN(CC)CCNC(=O)c1c(C)[nH]c(/C=C2\C(=O)Nc3ccc(F)cc32)c1C,FGFR2 N549H,cell-free assay,,,10 µM,95
COc1cc2nccc(Oc3ccc(NC(=O)c4c5n(n(-c6ccc(F)cc6)c4=O)CCCC5)cc3)c2cc1OC,FGFR2,enzyme activity,inhibitor,,0.1 µM,0
CCCS(=O)(=O)Nc1ccc(F)c(C(=O)c2c[nH]c3ncc(-c4ccc(Cl)cc4)cc23)c1F,FGFR2,enzyme activity,inhibitor,,1 µM,< 10
CNc1cccc2cc(C(=O)Nc3ccc(C(=O)O)cc3)c(=O)[nH]c12,FGFR2 N549H,enzyme activity,inhibitor,,10 µM,2.8
CC/C(=N\NC(=O)NCc1cccc(O)c1)c1ccc(O)c(C)c1O,FGFR2,enzyme activity,inhibitor,,0.1 µM,7.7
COc1cc2ncnc(Nc3ccc(Oc4ccccc4)c(C)c3C)c2cc1OC,FGFR2,enzyme activity,inhibitor,,1 µM,3
C=CC(=O)Nc1cc(Nc2nccc(Nc3cc(Cl)c(F)cc3C(C)(C)O)n2)c(OC)cc1N1CC[C@@H](N(C)C)C1,FGFR2,enzyme activity,inhibitor,,1 µM,10
CNC(=O)c1cc2c(Oc3ccc(NC(=O)C4(C(=O)Nc5ccc(F)cc5)CC4)cc3)ccnc2cc1OC,FGFR2 N549H,enzyme activity,inhibitor,radiometric,1 µM,95
COc1cc2ncnc(Nc3ccc(Oc4ccccc4)cc3C)c2cc1OC,FGFR2,enzyme activity,inhibitor,,1 µM,8
CSc1nc(C)c(-c2ccnc(Nc3ccc(N4CCOCC4)cc3)c2)[nH]1,FGFR2,cell-free assay,inhibitor,,10 µM,44.9
CN(C)C1CCN(CC#Cc2nn(C3CCCC3)c3nc(NCc4ccccc4)ncc23)C1 (stereo not drawn),FGFR2,enzyme activity,inhibitor,FRET,10 µM,46
Cc1ccc(Nc2nccc(N(C)c3ccc4c(C)n(C)nc4c3)n2)cc1S(N)(=O)=O,FGFR2 N549H,cell-free assay,,,10 µM,96
O=C(CSc1nc2nccnc2c(=O)n1CCc1ccccc1)Nc1nccs1,FGFR2,enzyme activity,inhibitor,,10 µM,3
CNC(=O)c1cc(Oc2ccc(NC(=O)Nc3ccc(Cl)c(C(F)(F)F)c3)cc2)ccn1,FGFR2 N549H,cell-free assay,,,10 µM,100
CS(=O)(=O)Nc1cccc(-c2csc(NC(=O)CSc3nc4nccnc4c(=O)n3CCc3ccccc3)n2)c1,FGFR2,enzyme activity,inhibitor,,10 µM,-2
